Each molecule was assayed against T1, OR8D1 (Homo sapiens) (UniProt Q8WZ84). Details: stereoisomer not certain.
T1 sequence (whole entry): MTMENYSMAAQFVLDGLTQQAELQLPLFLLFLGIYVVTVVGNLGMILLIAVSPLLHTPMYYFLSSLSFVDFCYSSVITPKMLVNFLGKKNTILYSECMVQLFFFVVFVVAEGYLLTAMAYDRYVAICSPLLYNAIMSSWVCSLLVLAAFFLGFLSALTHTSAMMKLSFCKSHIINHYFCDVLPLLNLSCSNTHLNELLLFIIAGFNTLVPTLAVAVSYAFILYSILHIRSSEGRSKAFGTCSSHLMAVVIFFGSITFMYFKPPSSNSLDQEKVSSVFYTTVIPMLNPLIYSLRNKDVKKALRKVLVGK
Method in brief: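 Each receptor–molecule pair is labelled responsive or non-responsive (inactive) according to whether the original authors judged the measured signal statistically different from baseline. The data were taken from the main text and supplementary material of published papers and checked for typos and inconsistencies. Assay methods differed by source, with transient luciferase assays in mammalian cell lines being common.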
In the case of CCCCC(CC)CCC(=O)O (configuration not stated), the “odorant receptor agonist call” value is reported as “inactive”.
CCCCC1CCC(=O)O1 (configuration not stated) was tested, and the “odorant receptor agonist call” value was “inactive”.
For CCC(C)CO (configuration not stated), the “odorant receptor agonist call” value was “inactive”.
In the case of CC1=CCC(C(C)(C)S)CC1 (configuration not stated), the “odorant receptor agonist call” value is reported as “inactive”.
CCCCCCCC1CCC(=O)O1 (configuration not stated) was tested, and the “odorant receptor agonist call” value was “inactive”.
Cc1ccc(O)cc1 was tested, and the “odorant receptor agonist call” value was “inactive”.
For CCCCC=CC=CC=O, the “odorant receptor agonist call” value was “inactive”.
In the case of CCc1ccc(O)cc1, the “odorant receptor agonist call” value is reported as “inactive”.
For CSCSC, the “odorant receptor agonist call” value was “inactive”.
With SCCc1ccccc1 the “odorant receptor agonist call” value was “inactive”.
For CSSc1ccoc1C, the “odorant receptor agonist call” value was “inactive”.
For CC(=O)C1=NCCS1, the “odorant receptor agonist call” value was “inactive”.
In the case of COc1nccnc1C(C)C, the “odorant receptor agonist call” value is reported as “inactive”.
With CCCCCCCCCC(=O)[O-].[H+] the “odorant receptor agonist call” value was “inactive”.
For C=CC(=O)CC, the “odorant receptor agonist call” value was “inactive”.
With Cc1occc1S the “odorant receptor agonist call” value was “inactive”.
CCCCCCOC(C)=O was tested, and the “odorant receptor agonist call” value was “inactive”.
CCCSSCCC was tested, and the “odorant receptor agonist call” value was “inactive”.
For CCC(=O)C(C)S (configuration not stated), the “odorant receptor agonist call” value was “inactive”.
For CCO, the “odorant receptor agonist call” value was “inactive”.
For CSCCCO, the “odorant receptor agonist call” value was “inactive”.
CCCCCCC1CCC(=O)O1 (configuration not stated) was tested, and the “odorant receptor agonist call” value was “inactive”.
COCCC(C)(C)S was tested, and the “odorant receptor agonist call” value was “inactive”.
With CCOC(=O)C=Cc1ccccc1 the “odorant receptor agonist call” value was “inactive”.
CCC(=O)C1=NCCC1 was tested, and the “odorant receptor agonist call” value was “inactive”.
For CCOC(=O)CCC(C)C, the “odorant receptor agonist call” value was “inactive”.
With CSC the “odorant receptor agonist call” value was “inactive”.
In the case of CCOC(=O)C1CCCCC1, the “odorant receptor agonist call” value is reported as “inactive”.
In the case of CCC=CCC=O, the “odorant receptor agonist call” value is reported as “inactive”.
In the case of CC(C)CCCCCCCCCCC=O, the “odorant receptor agonist call” value is reported as “inactive”.
With C=C(C)C1CC=C(C)CC1 (configuration not stated) the “odorant receptor agonist call” value was “inactive”.
CC(=O)C=CC1=C(C)CCCC1(C)C was tested, and the “odorant receptor agonist call” value was “inactive”.
With CCCSSSCCC the “odorant receptor agonist call” value was “inactive”.
For CCC(C)C=O (configuration not stated), the “odorant receptor agonist call” value was “inactive”.
For COc1nccnc1CC(C)C, the “odorant receptor agonist call” value was “inactive”.
C=CC(=O)CCCCC was tested, and the “odorant receptor agonist call” value was “inactive”.
In the case of CCCCCCCC(=O)[O-].[H+], the “odorant receptor agonist call” value is reported as “inactive”.
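Further: active if original authors judged signal statistically different from baseline.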
